These results are taken from BindingDB's records for doi:10.1016/j.bmcl.2017.11.026 (Padmashri Vikhe Patil College of Arts, 2018).

T1 sequence (P01375 whole entry): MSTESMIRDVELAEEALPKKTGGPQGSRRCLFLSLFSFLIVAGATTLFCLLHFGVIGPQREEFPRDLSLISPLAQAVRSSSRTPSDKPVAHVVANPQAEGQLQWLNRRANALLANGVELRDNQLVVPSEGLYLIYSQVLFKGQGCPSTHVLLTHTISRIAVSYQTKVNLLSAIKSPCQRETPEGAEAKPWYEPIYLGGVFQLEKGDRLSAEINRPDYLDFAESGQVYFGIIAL

In one assay the target is T1, Tumor necrosis factor (Homo sapiens, UniProt P01375). Briefly: Inhibition of LPS-induced TNF-alpha production in human PBMC preincubated for 30 mins followed by LPS addition measured after 5 hrs by ELISA. The method, boiled down:
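Donor blood diluted 1:1 in PBS; PBMCs isolated on histopaque, washed, resuspended in RPMI 1640 with 10% FBS and antibiotics, 1 x 10^6 cells/ml (viability ≥98%). Compounds at 0.03–100 μM in DMSO (final 0.5%) for 30 min at 37 °C, 5% CO2, then E. coli 0127:B8 LPS 1 µg/mL final for 5 h. Supernatant TNF-α by ELISA; % inhibition vs vehicle; IC50 mean of three independent experiments.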
Background: In an ELISA, binding on a coated surface is turned into a signal by an enzyme label.
The term IC50 denotes the concentration that inhibits the measured activity by half. Low values mean greater potency, high ones weaker potency. `O=S(=O)(c1cnc2ccc(Cl)nn12)N1CCN(Cc2ccccc2)CC1`: the IC50 stood at 30 µM. Same read-out and setting: the value for `COc1ccc(-c2ccc3ncc(S(=O)(=O)N4CCC(C#N)(c5ccccc5)CC4)n3n2)cc1OC` was 0.5 µM. The same measure, in the same setting: in the case of `O=S(=O)(NCC1CCCO1)c1cnc2ccc(Cl)nn12` (configuration not stated) it was 30 µM; in that of `COc1cccc(CNS(=O)(=O)c2cnc3ccc(-c4ccc(S(C)(=O)=O)cc4)nn23)c1`, 28 µM. Same read-out and setting: in the case of `O=S(=O)(c1cnc2ccc(-c3cccnc3)nn12)N1CCN(Cc2ccccc2)CC1` it was 18 µM. For `N#CC1(c2ccccc2)CCN(S(=O)(=O)c2cnc3ccc(Cl)nn23)CC1`, inhibition was half-maximal at 25 µM (IC50). Still for that read-out and setting: the value for `CS(=O)(=O)c1ccc(-c2ccc3ncc(S(=O)(=O)N4CCC(C#N)(c5ccccc5)CC4)n3n2)cc1` was 8 µM.

Turning to `O=S(=O)(c1cnc2ccc(-c3cncc(F)c3)nn12)N1CCN(c2ccccn2)CC1`, the half-inhibitory concentration (IC50) was determined as 28 µM. Same read-out and setting: in the case of `O=S(=O)(c1cnc2ccc(-c3cncc(C(F)(F)F)c3)nn12)N1CCN(c2ccccn2)CC1` it was 11 µM; in that of `Nc1ncc(-c2ccc3ncc(S(=O)(=O)N4CCN(c5ccccn5)CC4)n3n2)cc1C(F)(F)F`, 11 µM; in that of `CS(=O)(=O)c1ccc(-c2ccc3ncc(S(=O)(=O)N4CCN(c5ccccn5)CC4)n3n2)cc1`, 12 µM.

The molecule `N#CC1(c2ccccc2)CCN(S(=O)(=O)c2cnc3ccc(-c4cccnc4)nn23)CC1` yielded an IC50 of 7 µM. `N#CC1(c2ccccc2)CCN(S(=O)(=O)c2cnc3ccc(-c4cncc(C(F)(F)F)c4)nn23)CC1`: the IC50 came to 20 µM.

Take `COc1cccc(CNS(=O)(=O)c2cnc3ccc(-c4cncc(F)c4)nn23)c1`: the concentration for half-maximal inhibition (IC50) is 6 µM. On the same count and under the same terms, in the case of `COc1cccc(CNS(=O)(=O)c2cnc3ccc(-c4cncc(C(F)(F)F)c4)nn23)c1` it was over 30 µM; in that of `O=S(=O)(NCC1CCCO1)c1cnc2ccc(-c3cccnc3)nn12` (configuration not stated), 4 µM; in that of `O=S(=O)(NCC1CCCO1)c1cnc2ccc(-c3cncc(F)c3)nn12` (configuration not stated), 4 µM. The same measure, in the same setting: in the case of `O=S(=O)(NCC1CCCO1)c1cnc2ccc(-c3cncc(C(F)(F)F)c3)nn12` (configuration not stated) it was over 30 µM; in that of `O=S(=O)(c1cnc2ccc(-c3cccnc3)nn12)N1CCN(c2ccccn2)CC1`, 11 µM.

`N#CC1(c2ccccc2)CCN(S(=O)(=O)c2cnc3ccc(-c4cncc(F)c4)nn23)CC1` gave an IC50 of over 30 µM. For `COc1cccc(CNS(=O)(=O)c2cnc3ccc(-c4ccc(OC)nc4)nn23)c1`, the IC50 was over 30 µM.

For the molecule `CS(=O)(=O)c1ccc(-c2ccc3ncc(S(=O)(=O)NCC4CCCO4)n3n2)cc1` (configuration not stated), the half-inhibitory concentration (IC50) was over 30 µM. Consider `CCN1CCN(S(=O)(=O)c2cnc3ccc(-c4ccc(S(C)(=O)=O)cc4)nn23)CC1`, for which 15 µM corresponded to half-maximal inhibition (IC50). Still for that read-out and setting: the value for `CCN1CCN(S(=O)(=O)c2cnc3ccc(-c4ccc(OC)cc4)nn23)CC1` was 20 µM; that for `CCN1CCN(S(=O)(=O)c2cnc3ccc(-c4cncc(C(F)(F)F)c4)nn23)CC1` was 9 µM; that for `CCN1CCN(S(=O)(=O)c2cnc3ccc(-c4cncc(F)c4)nn23)CC1` was over 30 µM. Still for that read-out and setting: in the case of `CCN1CCN(S(=O)(=O)c2cnc3ccc(-c4cccnc4)nn23)CC1` it was 15 µM; in that of `COc1cccc(CNS(=O)(=O)c2cnc3ccc(Cl)nn23)c1`, over 30 µM. `O=S(=O)(c1cnc2ccc(Cl)nn12)N1CCN(c2ccccc2)CC1` came in with an IC50 of 30 µM. The same measure, in the same setting: the value for `CCN1CCN(S(=O)(=O)c2cnc3ccc(Cl)nn23)CC1` was over 30 µM. The same measure, in the same setting: the value for `NS(=O)(=O)c1cnc2ccc(Cl)nn12` was 28 µM; that for `O=S(=O)(c1cnc2ccc(-c3cncc(F)c3)nn12)N1CCN(Cc2ccccc2)CC1` was over 30 µM. Turning to `CCN1CCN(S(=O)(=O)c2cnc3ccc(-c4ccc(OC)nc4)nn23)CC1`, the half-maximal inhibitory concentration (IC50) was determined as 20 µM. In the case of `Nc1ncc(-c2ccc3ncc(S(N)(=O)=O)n3n2)cc1C(F)(F)F`, inhibition was half-maximal at 4 µM (IC50).

As for `O=S(=O)(c1cnc2ccc(Cl)nn12)N1CCN(c2ccccn2)CC1`, the IC50 is over 30 µM. Regarding `CS(=O)(=O)c1ccc(-c2ccc3ncc(S(=O)(=O)N4CCN(Cc5ccccc5)CC4)n3n2)cc1`, the half-maximal inhibitory concentration (IC50) was determined as 12 µM.

With `COc1ccc(-c2ccc3ncc(S(=O)(=O)N4CCN(c5ccccn5)CC4)n3n2)cn1`, the 50% inhibitory concentration (IC50) is over 30 µM. In turn, `COc1cccc(CNS(=O)(=O)c2cnc3ccc(-c4cccnc4)nn23)c1` registered a 50% inhibitory concentration (IC50) of 0.3 µM.

Consider `COc1cccc(CNS(=O)(=O)c2cnc3ccc(-c4cnc(N)c(C(F)(F)F)c4)nn23)c1`, for which the IC50 was over 30 µM. In turn, `COc1ccc(-c2ccc3ncc(S(=O)(=O)NCC4CCCO4)n3n2)cc1` (configuration not stated) showed an IC50 of 4 µM.

As for `COc1ccc(-c2ccc3ncc(S(=O)(=O)NCC4CCCO4)n3n2)cn1` (configuration not stated), the IC50 is 6 µM.

Another assay deals with T1, Tumor necrosis factor. Briefly: Inhibition of LPS-induced TNF-alpha production in human MNC suspension after 20 hrs by radioimmunoassay.
Take `COc1ccc([C@@H]2CNC(=O)C2)cc1OC1CCCC1` (racemic) [Adeo]: the IC50 was determined as 0.2 µM.
